From ChEMBL document CHEMBL4689842, “EUbOPEN Chemogenomics Library wave 1” (2021)

Tested on: U2OS
Test: Multiplex assay against U2OS
Format: toxicity, cell-based
Settings: human
Outline: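 Live cells were stained at seeding with Hoechst33342, BioTracker Green Microtubule Cytoskeleton Dye, MitoTracker Red and Annexin V Alexa Fluor 680. Following compound addition, they were imaged on a CQ1 microscope at 37°C and 5% CO2 and gated by CellPathfinder machine learning into Hoechst high-intensity objects or normal cells, with normal cells split into healthy, pyknosed or fragmented nuclei and pyknosed cells into mitotic or apoptotic. Tubulin, mitochondrial-mass and membrane-permeability phenotypes are per cents of healthy-nucleus cells.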

[1] = 12 h, 1 µM, compound concentration 1 uM, replicate 1
[2] = 12 h, 1 µM, compound concentration 1 uM, replicate 2
[3] = 12 h, 10 µM, compound concentration 10 uM, replicate 1
[4] = 12 h, 10 µM, compound concentration 10 uM, replicate 2
[5] = 24 h, 1 µM, compound concentration 1 uM, replicate 1
[6] = 24 h, 1 µM, compound concentration 1 uM, replicate 2
[7] = 24 h, 10 µM, compound concentration 10 uM, replicate 1
[8] = 24 h, 10 µM, compound concentration 10 uM, replicate 2
[9] = 48 h, 1 µM, compound concentration 1 uM, replicate 1
[10] = 48 h, 1 µM, compound concentration 1 uM, replicate 2
[11] = 48 h, 10 µM, compound concentration 10 uM, replicate 1
[12] = 48 h, 10 µM, compound concentration 10 uM, replicate 2

Structure (SMILES): CN1C2CCC1CC(OC(c1ccc(F)cc1)c1ccc(F)cc1)C2.Cl (stereo not given)
- Population Apoptotic (%) [1]: 45%
- Population Fragmented Nuclei (%) [1]: 8%
- Population Healthy Nuclei (%) [1]: 80%
- Population Hoechst High Intensity Objects (%) [1]: 4%
- Population Membrane Permeable-Phenotype (%) [1]: 2%
- Population Mitochondria Different-Phenotype (%) [1]: 11%
- Population Mitotic Cells (%) [1]: 54%
- Population Normal (%) [1]: 95%
- Population Pyknosed Nuclei (%) [1]: 10%
- Total Cell Count [1]: 223
- Population Apoptotic (%) [2]: 100%
- Population Fragmented Nuclei (%) [2]: 5%
- Population Healthy Nuclei (%) [2]: 92%
- Population Hoechst High Intensity Objects (%) [2]: 2%
- Population Membrane Permeable-Phenotype (%) [2]: 3%
- Population Mitochondria Different-Phenotype (%) [2]: 4%
- Population Mitotic Cells (%) [2]: 0%
- Population Normal (%) [2]: 97%
- Population Pyknosed Nuclei (%) [2]: 1%
- Population Tubulin-Different-Phenotype (%) [2]: 8%
- Total Cell Count [2]: 69
- Population Apoptotic (%) [3]: 56%
- Population Fragmented Nuclei (%) [3]: 15%
- Population Healthy Nuclei (%) [3]: 68%
- Population Hoechst High Intensity Objects (%) [3]: 4%
- Population Membrane Permeable-Phenotype (%) [3]: 4%
- Population Mitochondria Different-Phenotype (%) [3]: 81%
- Population Mitotic Cells (%) [3]: 43%
- Population Normal (%) [3]: 95%
- Population Pyknosed Nuclei (%) [3]: 15%
- Population Tubulin-Different-Phenotype (%) [3]: 54%
- Total Cell Count [3]: 151
- Population Apoptotic (%) [4]: 80%
- Population Fragmented Nuclei (%) [4]: 8%
- Population Healthy Nuclei (%) [4]: 78%
- Population Hoechst High Intensity Objects (%) [4]: 6%
- Population Membrane Permeable-Phenotype (%) [4]: 10%
- Population Mitochondria Different-Phenotype (%) [4]: 89%
- Population Mitotic Cells (%) [4]: 20%
- Population Normal (%) [4]: 93%
- Population Pyknosed Nuclei (%) [4]: 13%
- Population Tubulin-Different-Phenotype (%) [4]: 49%
- Total Cell Count [4]: 78
- Population Apoptotic (%) [5]: 50%
- Population Fragmented Nuclei (%) [5]: 7%
- Population Healthy Nuclei (%) [5]: 84%
- Population Hoechst High Intensity Objects (%) [5]: 3%
- Population Membrane Permeable-Phenotype (%) [5]: 1%
- Population Mitochondria Different-Phenotype (%) [5]: 6%
- Population Mitotic Cells (%) [5]: 50%
- Population Normal (%) [5]: 96%
- Population Pyknosed Nuclei (%) [5]: 7%
- Population Tubulin-Different-Phenotype (%) [5]: 3%
- Total Cell Count [5]: 305
- Population Apoptotic (%) [6]: 20%
- Population Fragmented Nuclei (%) [6]: 3%
- Population Healthy Nuclei (%) [6]: 90%
- Population Hoechst High Intensity Objects (%) [6]: 2%
- Population Membrane Permeable-Phenotype (%) [6]: 4%
- Population Mitochondria Different-Phenotype (%) [6]: 4%
- Population Mitotic Cells (%) [6]: 80%
- Population Normal (%) [6]: 97%
- Population Pyknosed Nuclei (%) [6]: 6%
- Population Tubulin-Different-Phenotype (%) [6]: 8%
- Total Cell Count [6]: 82
- Population Apoptotic (%) [7]: 62%
- Population Fragmented Nuclei (%) [7]: 15%
- Population Healthy Nuclei (%) [7]: 65%
- Population Hoechst High Intensity Objects (%) [7]: 7%
- Population Membrane Permeable-Phenotype (%) [7]: 0%
- Population Mitochondria Different-Phenotype (%) [7]: 71%
- Population Mitotic Cells (%) [7]: 37%
- Population Normal (%) [7]: 92%
- Population Tubulin-Different-Phenotype (%) [7]: 30%
- Total Cell Count [7]: 196
- Population Apoptotic (%) [8]: 80%
- Population Fragmented Nuclei (%) [8]: 16%
- Population Healthy Nuclei (%) [8]: 64%
- Population Hoechst High Intensity Objects (%) [8]: 3%
- Population Membrane Permeable-Phenotype (%) [8]: 6%
- Population Mitochondria Different-Phenotype (%) [8]: 78%
- Population Mitotic Cells (%) [8]: 20%
- Population Normal (%) [8]: 96%
- Population Pyknosed Nuclei (%) [8]: 19%
- Population Tubulin-Different-Phenotype (%) [8]: 25%
- Total Cell Count [8]: 107
- Population Apoptotic (%) [9]: 33%
- Population Fragmented Nuclei (%) [9]: 6%
- Population Healthy Nuclei (%) [9]: 87%
- Population Hoechst High Intensity Objects (%) [9]: 1%
- Population Membrane Permeable-Phenotype (%) [9]: 2%
- Population Mitochondria Different-Phenotype (%) [9]: 6%
- Population Mitotic Cells (%) [9]: 66%
- Population Normal (%) [9]: 98%
- Population Pyknosed Nuclei (%) [9]: 6%
- Population Tubulin-Different-Phenotype (%) [9]: 5%
- Total Cell Count [9]: 477
- Population Apoptotic (%) [10]: 0%
- Population Fragmented Nuclei (%) [10]: 1%
- Population Healthy Nuclei (%) [10]: 97%
- Population Hoechst High Intensity Objects (%) [10]: 2%
- Population Membrane Permeable-Phenotype (%) [10]: 5%
- Population Mitochondria Different-Phenotype (%) [10]: 16%
- Population Mitotic Cells (%) [10]: 100%
- Population Normal (%) [10]: 97%
- Population Pyknosed Nuclei (%) [10]: 0%
- Population Tubulin-Different-Phenotype (%) [10]: 7%
- Total Cell Count [10]: 119
- Population Apoptotic (%) [11]: 64%
- Population Fragmented Nuclei (%) [11]: 20%
- Population Healthy Nuclei (%) [11]: 63%
- Population Hoechst High Intensity Objects (%) [11]: 5%
- Population Membrane Permeable-Phenotype (%) [11]: 1%
- Population Mitochondria Different-Phenotype (%) [11]: 44%
- Population Mitotic Cells (%) [11]: 35%
- Population Normal (%) [11]: 94%
- Population Pyknosed Nuclei (%) [11]: 15%
- Population Tubulin-Different-Phenotype (%) [11]: 17%
- Total Cell Count [11]: 249
- Population Apoptotic (%) [12]: 77%
- Population Fragmented Nuclei (%) [12]: 16%
- Population Healthy Nuclei (%) [12]: 75%
- Population Hoechst High Intensity Objects (%) [12]: 6%
- Population Membrane Permeable-Phenotype (%) [12]: 18%
- Population Mitochondria Different-Phenotype (%) [12]: 56%
- Population Mitotic Cells (%) [12]: 22%
- Population Normal (%) [12]: 93%
- Population Pyknosed Nuclei (%) [12]: 7%
- Population Tubulin-Different-Phenotype (%) [12]: 27%
- Total Cell Count [12]: 127
